Reference: publication PMC9055608 (RSC Advances, 2020)
Where “and” joins values, the source holds several entries; their conditions need not be identical. Equal values may be shown once.

Experiments:
A-549 = experiment: MTT cell proliferation assay, A-549; assay type: cell-based, human; conditions: Homo sapiens, A549, 72 h
Summary of the method: (§1)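 ATCC lines grown in DMEM or RPMI-1640 with 10% heat-inactivated FBS and 1% penicillin/streptomycin at 37 °C, 5% CO2. Log-phase cells seeded at about 4000–5000/well and left to adhere 24 h. Sextuplicate wells, 72 h. MTT for 4 h, then DMSO and absorbance. IC50 taken from dose–response curves.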

Tissue distribution = assay type: in vivo, SD rats; conditions: for CL / AUC(0-inf): rat; for CL: tail vein injection of DHDK solution; for AUC(0-inf): iv, 14 mg/kg
Summary of the method: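 SD rats (12 male, 12 female), fasted 12 h, received an intravenous dose of 14 mg kg−1 test-compound micelles. Six rats were killed at each of 0.25, 1, 4 and 24 h. Heart, liver, spleen, lung and kidney were rinsed in ice-cold saline, weighed, homogenised and stored at −80 °C. Samples were extracted with MTBE using curcumin internal standard. Analysis was by C18 LC-ESI-MS/MS (formic acid/acetonitrile gradient, MRM m/z 294.98→106.67).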

[1] = Pathological tissue sections; assay type: in vivo, nude mice; conditions: tissues exposed to different dosages; end of 9 day treatment; HE staining
Summary of the method: (§2)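 Tumour-bearing nude mice were anaesthetised and killed after the 9-day dosing. Heart, liver, spleen, lung, kidney, brain and tumour were fixed in 10% formalin, embedded in paraffin, cut into 4 μm sections and stained with haematoxylin–eosin.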

[2] = Biochemical indexes in serum and plasma; assay type: in vivo, mice; conditions: for BUN mean ± SD: plasma; for BUN mean ± SD / ALT mean ± SD / AST mean ± SD / CRE mean ± SD: DHDK micelles every day for 9 days; for ALT mean ± SD / AST mean ± SD / CRE mean ± SD: serum
Summary of the method: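 Female mice were split into four groups (n = 6) and injected daily for 9 days with test-compound micelles, following the dosing regimen of the xenograft study. Animals were killed on the last dosing day. Kits measured AST, ALT and creatinine in serum, and urea nitrogen in plasma.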

MDA-MB231 = experiment: MTT cell proliferation assay, MDA-MB231; assay type: cell-based, human; conditions: Homo sapiens, MDA-MB-231, 72 h
Summary of the method: as §1

cancer cell lines = experiment: MTT assay, cancer cell lines; assay type: cell-based; conditions: Homo sapiens, read-out: IC50 of other tumour cells
Summary of the method: as §1

[3] = tested on: normal cell lines (LO2, GES-1, BEAS-2B); experiment: MTT assay, normal cell lines; assay type: cell-based, human; conditions: all DHDK concentrations
Summary of the method: (§3)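 Cells seeded at about 4000–5000/well and allowed 24 h to adhere. MTT for 4 h, formazan dissolved in DMSO, absorbance read, and inhibition rate per concentration reported.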

SKOV3 = experiment: MTT cell proliferation assay, SKOV3; assay type: cell-based, human; conditions: Homo sapiens, SK-OV-3, 72 h
Summary of the method: as §1

[4] = tested on: GES-1 human normal gastric epithelial cells; experiment: MTT assay, cytotoxicity against normal cell line GES-1; assay type: cell-based; conditions: for OD value (mean ± SD): GES-1
Summary of the method: as §3

SKMEL-28 = experiment: MTT cell proliferation assay, SKMEL-28; assay type: cell-based, human; conditions: Homo sapiens, SK-MEL-28, 72 h
Summary of the method: as §1

MCF-7 xenograft tumour [5] = experiment: Pathological tissue sections; assay type: in vivo, nude mice
Summary of the method: as §2

N87 = experiment: MTT cell proliferation assay, N87; assay type: cell-based, human; conditions: Homo sapiens, 72 h
Summary of the method: as §1

DU-145 = experiment: MTT cell proliferation assay, DU-145; assay type: cell-based, human; conditions: Homo sapiens, DU-145, 72 h
Summary of the method: as §1

MCF-7 xenograft tumour [6] = experiment: Drug efficacy in vivo, MCF-7 breast cancer model; design: species or system nude mice
[7] = Mouse weight during in vivo efficacy study; design: species or system nude mice; conditions: during the nine days of treatment
HT-29 = experiment: MTT cell proliferation assay, HT-29; assay type: cell-based, human; conditions: Homo sapiens, HT-29, 72 h
Summary of the method: as §1

Calu-3 = experiment: MTT cell proliferation assay, Calu-3; assay type: cell-based, human; conditions: Homo sapiens, Calu-3, 72 h
Summary of the method: as §1

MCF-7 = experiment: MTT cell proliferation assay, MCF-7; assay type: cell-based, human; conditions: Homo sapiens, MCF7, 72 h
Summary of the method: as §1

A375 = experiment: MTT cell proliferation assay, A375; assay type: cell-based, human; conditions: Homo sapiens, A-375, 72 h
Summary of the method: as §1

[8] = tested on: BEAS-2B human normal lung epithelial cell; experiment: MTT assay, cytotoxicity against normal cell line BEAS-2B; assay type: cell-based
Summary of the method: as §3

MDA-MB453 = experiment: MTT cell proliferation assay, MDA-MB453; assay type: cell-based, human; conditions: Homo sapiens, MDA-MB-453, 72 h
Summary of the method: as §1

SKBR3 = experiment: MTT cell proliferation assay, SKBR3; assay type: cell-based, human; conditions: Homo sapiens, SK-BR-3, 72 h
Summary of the method: as §1

[9] = Homo sapiens, GES1, read-out: Inhibition rate

O=C(/C=C/CCc1ccc(O)cc1)/C=C/c1ccc(O)cc1 [DHDK, (1E,4E)-1,7-Bis(4-hydroxyphenyl)hepta-1,4-dien-3-one]
IC50 (A-549): 8.01 ± 0.44 µM | CL (Tissue distribution; Heart): 50.93 ± 26.52 L·kg/h | CL (Tissue distribution; Kidney): 244.93 ± 9.95 L·kg/h | CL (Tissue distribution; Liver): 5.846 ± 1.02 L·kg/h | CL (Tissue distribution; Lung): 8.89 ± 1.97 L·kg/h | CL (Tissue distribution; Spleen): 81.66 ± 45.73 L·kg/h | AUC(0-inf) (Tissue distribution; Sprague-Dawley (SD), kidney): 57.2 ± 32.3 ng·h/mL | AUC(0-inf) (Tissue distribution; Sprague-Dawley (SD), lung): 1630 ± 299 ng·h/mL | AUC(0-inf) (Tissue distribution; Sprague-Dawley (SD), spleen): 207 ± 84.3 ng·h/mL | AUC(0-inf) (Tissue distribution; both, SD, heart): 414 ± 364 ng·h/mL | AUC(0-inf) (Tissue distribution; both, SD, liver): 2450 ± 425 ng·h/mL | order of DHDK concentration in different tissues (Tissue distribution; rats, 14 mg kg^−1 tail vein): lung > liver > heart > kidney > spleen | order of clearance rates in tissues (Tissue distribution; rats, 14 mg kg^−1 tail vein): kidney > spleen > heart > lung > liver | toxicity in tissue slices [1]: No toxicity was observed | liver and kidney toxicity (from BUN, CRE, AST, ALT) ([2]; all administration groups vs blank group): no potential liver and kidney toxicity | BUN mean ± SD ([2]; high dose group): 9.86 ± 0.33 mmol/L | BUN mean ± SD ([2]; low dose group): 10.16 ± 1.35 mmol/L | BUN mean ± SD ([2]; medium dose group): 9.74 ± 0.47 mmol/L | ALT mean ± SD ([2]; high dose group): 38.41 ± 0.67 U L^−1 | AST mean ± SD ([2]; high dose group): 52.98 ± 3.07 U L^−1 | CRE mean ± SD ([2]; high dose group): 82.97 ± 2.97 µmol/L | ALT mean ± SD ([2]; low dose group): 39.18 ± 0.81 U L^−1 | AST mean ± SD ([2]; low dose group): 50.90 ± 3.04 U L^−1 | CRE mean ± SD ([2]; low dose group): 78.85 ± 3.90 µmol/L | ALT mean ± SD ([2]; medium dose group): 39.70 ± 2.75 U L^−1 | AST mean ± SD ([2]; medium dose group): 50.93 ± 0.81 U L^−1 | CRE mean ± SD ([2]; medium dose group): 87.97 ± 7.63 µmol/L | IC50 (MDA-MB231): 4.49 µM | IC50 (cancer cell lines): < 11 µM and < 3.25 µg/mL | inhibition rate of each group on normal cells [3]: less than 5% | IC50 (SKOV3): 9.59 ± 0.44 µM | OD value (mean ± SD) ([4]; DHDK 0.14 μmol·L^−1): 0.71 ± 0.0031 | OD value (mean ± SD) ([4]; DHDK 0.42 μmol·L^−1): 0.71 ± 0.0098 | OD value (mean ± SD) ([4]; DHDK 1.26 μmol·L^−1): 0.71 ± 0.0051 | OD value (mean ± SD) ([4]; DHDK 3.8 μmol·L^−1): 0.70 ± 0.0035 | OD value (mean ± SD) ([4]; DHDK 11.3 μmol·L^−1): 0.69 ± 0.0097 | OD value (mean ± SD) ([4]; DHDK 34.0 μmol·L^−1): 0.68 ± 0.0075 | inhibition at 0.14 µM [4, 9]: 0.17% | inhibition at 0.42 µM [4, 9]: 0.53% | inhibition at 1.26 µM [4, 9]: 1.06% | inhibition at 3.8 µM [4, 9]: 1.35% | inhibition at 11.3 µM [4, 9]: 3.53% | inhibition at 34 µM [4, 9]: 4.85% | IC50 (SKMEL-28): 9.26 ± 0.57 µM | tumour histopathology (MCF-7 xenograft tumour [5]; high-dose group, DHDK 40 mg kg^−1): A large amount of tumour necrosis with nuclear envelope breakdown and dissolved nucleus | tumour histopathology (MCF-7 xenograft tumour [5]; low-dose group, DHDK 10 mg kg^−1): A small amount of punctate nucleolysis and a low degree of necrosis | tumour histopathology (MCF-7 xenograft tumour [5]; medium-dose group, DHDK 20 mg kg^−1): point necrosis and dissolved nucleus | IC50 (N87): 10.8 ± 0.5 µM | IC50 (DU-145): 4.62 ± 0.22 µM | tumour inhibition rate of DHDK high-dose group as share of the cisplatin group (MCF-7 xenograft tumour [6]; DHDK 40 mg kg^−1 vs cisplatin 5 mg kg^−1): 74.6% | Tumour weight (mean) (MCF-7 xenograft tumour [6]; group B, low-dose, DHDK micelles 10 mg kg^−1 every day for 9 days): 597.04 ± 38.19 | Tumour weight (mean) (MCF-7 xenograft tumour [6]; group C, medium-dose, DHDK micelles 20 mg kg^−1 every day for 9 days): 540.53 ± 63.76 | Tumour weight (mean) (MCF-7 xenograft tumour [6]; group D, high-dose, DHDK micelles 40 mg kg^−1 every day for 9 days): 435.13 ± 140.10 | Inhibition rate (IR) determined as tumour weight (MCF-7 xenograft tumour [6]; high-dose, DHDK 40 mg kg^−1 every day for 9 days): 47.85% | Inhibition rate (IR) determined as tumour weight (MCF-7 xenograft tumour [6]; low-dose, DHDK 10 mg kg^−1 every day for 9 days): 28.44% | Inhibition rate (IR) determined as tumour weight (MCF-7 xenograft tumour [6]; medium-dose, DHDK 20 mg kg^−1 every day for 9 days): 35.22% | mouse weight course (in words) [7]: stable weight | IC50 (HT-29): 4.79 ± 0.54 µM | IC50 (Calu-3): 6.65 ± 0.42 µM | IC50 (MCF-7): 9.09 ± 0.46 µM | IC50 (A375): 6.64 ± 0.4 µM | Inhibition rate ([8]; DHDK 0.14 μmol·L^−1): 0.059% | OD value (mean ± SD) ([8]; DHDK 0.14 μmol·L^−1): 0.66 ± 0.0017 | OD value (mean ± SD) ([8]; DHDK 0.42 μmol·L^−1): 0.66 ± 0.0028 | OD value (mean ± SD) ([8]; DHDK 1.26 μmol·L^−1): 0.66 ± 0.0027 | OD value (mean ± SD) ([8]; DHDK 3.8 μmol·L^−1): 0.66 ± 0.0010 | OD value (mean ± SD) ([8]; DHDK 11.3 μmol·L^−1): 0.64 ± 0.0028 | OD value (mean ± SD) ([8]; DHDK 34.0 μmol·L^−1): 0.63 ± 0.0030 | inhibition at 0.42 µM ([8]; Homo sapiens, read-out: Inhibition rate, BEAS-2B, DHDK 0.42 μmol·L^−1): 0.5% | inhibition at 1.26 µM ([8]; Homo sapiens, read-out: Inhibition rate, BEAS-2B, DHDK 1.26 μmol·L^−1): 0.83% | inhibition at 3.8 µM ([8]; Homo sapiens, read-out: Inhibition rate, BEAS-2B, DHDK 3.8 μmol·L^−1): 0.86% | inhibition at 11.3 µM ([8]; Homo sapiens, read-out: Inhibition rate, BEAS-2B, DHDK 11.3 μmol·L^−1): 3.1% | inhibition at 34 µM ([8]; Homo sapiens, read-out: Inhibition rate, BEAS-2B, DHDK 34.0 μmol·L^−1): 4.82% | IC50 (MDA-MB453): 10.4 ± 0.92 µM | IC50 (SKBR3): 1.71 ± 0.1 µM
